These results are taken from ChEMBL document CHEMBL1149123, “Antineoplastic agents. 499. Synthesis of hystatin 2 and related 1H-benzo[de][1,6]-naphthyridinium salts from aaptamine” (J Med Chem, 2004).

The target of test [1] is Protein kinase C alpha type (Homo sapiens) (UniProt P17252). Kind of test: Inhibition of PKC alpha at […]. Particulars: concentration not given here. The procedure, abridged:
(§1)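 PKC alpha ligand binding, measured as inhibition of [20-³H]phorbol 12,13-dibutyrate binding at a single compound concentration of […]. Triplicate measurements in single or triplicate experiments, depending on compound. Reported as percent inhibition, mean ± SEM.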

The subject of another test is SF-268. Description: Inhibition of CNS SF-268 cell proliferation. The class given is functional. To be noted: Homo sapiens, read-out: ED50 (the source's name).
The test system of another test is BXPC-3. Kind of test: Inhibition of pancreatic BXPC-3 cell proliferation. Format: functional. Particulars: Homo sapiens, read-out: ED50 (the source's name).
Another test relates to DU-145. Description: Inhibition of prostate DU-145 cell proliferation. The class given is functional. To be noted: Homo sapiens, read-out: ED50 (the source's name).
A further test deals with MCF7. Kind of test: Inhibition of breast MCF-7 cell proliferation. Particulars: Homo sapiens, read-out: ED50 (the source's name). Format: functional.
For the next test, the system named is KM-20L2. Description: Inhibition of colon KM20L2 cell proliferation. Format: functional. Particulars: Homo sapiens, read-out: ED50 (the source's name).
The next test concerns P388. Description: Inhibition of murine leukemia P388 cell proliferation. The class given is functional. Particulars: Mus musculus, read-out: ED50 (the source's name).
In a further test the test system is NCI-H460. Kind of test: Inhibition of lung NCI-H460 cell proliferation. Format: functional. To be noted: Homo sapiens, read-out: ED50 (the source's name).
The target of test [2] is Protein kinase C alpha type (Homo sapiens) (UniProt P17252). Kind of test: Displacement of [20-3H]-phorbol 12,13-dibutyrate from protein kinase C alpha at […]. To be noted: concentration not given here. In a few lines:
as §1

In test [3] the test system is Stenotrophomonas maltophilia. Description: Antimicrobial activity against Stenotrophomonas maltophilia; No inhibition at 64 ug/mL. Format: functional, organism-based.
In test [4] the test system is Neisseria gonorrhoeae. Description: Antimicrobial activity against Neisseria gonorrhoeae; No inhibition at 64 ug/mL. The class given is functional.
Another test relates to Cryptococcus neoformans. Kind of test: Antimicrobial activity against Cryptococcus neoformans; No inhibition at 64 ug/mL. The class given is functional, organism-based.
A further test has as its system Escherichia coli. Description: Antimicrobial activity against Escherichia coli; No inhibition at 64 ug/mL. The class given is functional.
Test [5] concerns Micrococcus luteus. Description: Antimicrobial activity against Micrococcus luteus; 8-16. The class given is functional.
Test [6] has as its system Streptococcus pneumoniae. Kind of test: Antimicrobial activity against Streptococcus pneumoniae; No inhibition at 64 ug/mL. Format: functional.
For a further test, the system named is Candida albicans. Description: Antimicrobial activity against Candida albicans; No inhibition at 64 ug/mL. The class given is functional, organism-based.
Another test relates to Staphylococcus aureus. Description: Antimicrobial activity against Staphylococcus aureus; No inhibition at 64 ug/mL. Format: functional, organism-based.
A further test deals with Enterococcus faecalis. Kind of test: Antimicrobial activity against Enterococcus faecali; No inhibition at 64 ug/mL. Format: functional.
Another test relates to Enterobacter cloacae. Description: Antimicrobial activity against Enterobacter cloacae; No inhibition at 64 ug/mL. The class given is functional, organism-based.
Test [7] in a line: Effect on tubulin assembly was determined. The class given is functional. The procedure, abridged:
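Tubulin assembly tested in vitro, top concentration […].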

For test [8], the system named is Neisseria gonorrhoeae. Description: Antimicrobial activity against Neisseria gonorrhoeae. Format: functional.
The subject of test [9] is Micrococcus luteus. Description: Antimicrobial activity against Micrococcus luteus; No inhibition at 64 ug/mL. The class given is functional, organism-based.
For test [10], the system named is Micrococcus luteus. Kind of test: Antimicrobial activity against Micrococcus luteus. Format: functional.
Test [11] concerns Streptococcus pneumoniae. Kind of test: Antimicrobial activity against Streptococcus pneumoniae. The class given is functional.
The target in test [12] is Protein kinase C alpha type (Homo sapiens) (UniProt P17252). Kind of test: Inhibition of PKC alpha. The procedure, abridged: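 Competition with [20-³H]phorbol 12,13-dibutyrate binding to PKC alpha. Full dose–response curves of binding inhibition were determined.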
The subject of test [13] is Micrococcus luteus. Kind of test: Antimicrobial activity against Micrococcus luteus; 0.5-2. The class given is functional.
In test [14] the test system is Mycobacterium tuberculosis. Kind of test: Antimicrobial activity against Mycobacterium tuberculosis at 6.25 ug/mL. Format: functional.

pIC50: −log10 of the molar value. The source made the active and inactive calls. No cut-off for these calls is given here.

As usually defined, the inhibition is the share of the control response that was lost under treatment. In test [1], `COc1cc2c3c(cc[n+](C)c3c1OC)N(C)C=C2.[I-]` yielded an inhibition of less than 6%. For the same molecule, the EC50 came to 0.69 µg/mL with SF-268; 7.1 µg/mL in the test with BXPC-3; 3.5 µg/mL with DU-145; 4.9 µg/mL in the test on MCF7; 6.1 µg/mL with KM-20L2; 3.89 µg/mL in the test with P388. The EC50 in the test on NCI-H460 is more than 10 µg/mL.

Turning to `COc1cc2c3c(ccnc3c1OC)N(C)C=C2`, the inhibition in test [1] is less than 6%. The EC50 with SF-268, in the test with BXPC-3, with DU-145, in the test on MCF7, in the test on KM-20L2 and in the test on P388 was more than 10 µg/mL throughout. Moreover, the EC50 in the test on NCI-H460 is more than 10 µg/mL.

Regarding `COc1ccc(C[n+]2ccc3c4c(cc(OC)c(OC)c42)C=CN3Cc2cc(OC)c(OC)c(OC)c2)cc1O.[Br-]`, the inhibition came to 16% in test [2] and 43.2% in [1]. In addition, the result (in test [3]; in the test with Neisseria gonorrhoeae [4]; in the test on Cryptococcus neoformans; in the test on Escherichia coli; in the test on Streptococcus pneumoniae [6]; in the test on Candida albicans) was inactive. The outcome in the test with Staphylococcus aureus, in the test on Enterococcus faecalis and with Enterobacter cloacae was inactive. The EC50 with SF-268, in the test with BXPC-3, with DU-145, in the test with MCF7, in the test with KM-20L2 and in the test with P388 was more than 10 µg/mL throughout. For the same molecule, the EC50 in the test with NCI-H460 was more than 10 µg/mL. The molecule also had an Activity with Micrococcus luteus [5] of 16 µg/mL.

As a reminder, the pIC50 is the negative decadic logarithm of the IC50, by convention in mol/L. The low end stands for a large IC50, the high end for a small IC50. On to `COc1cc2ccnc3c2c(c1O)N(C)C=C3` [ISOAAPTAMINE], for which, in test [7], the negative-log IC50 (pIC50) is 4.51.

Take `COc1cc(CN2C=Cc3cc(OC)c(OC)c4nccc2c34)cc(OC)c1OC.Cl`: the inhibition in test [1] is less than 6%. Moreover, the result (in test [3]; with Cryptococcus neoformans; with Escherichia coli; in the test with Micrococcus luteus [9]; in the test with Streptococcus pneumoniae [6]; in the test with Candida albicans) was inactive. For the same molecule, the result in the test on Staphylococcus aureus, in the test on Enterococcus faecalis and with Enterobacter cloacae was inactive. For the same molecule, the Activity in the test on Neisseria gonorrhoeae [8] worked out at 64 µg/mL. Moreover, the EC50 is more than 10 µg/mL in the test on SF-268; more than 10 µg/mL with BXPC-3; more than 10 µg/mL with DU-145; more than 10 µg/mL in the test with MCF7; 3.4 µg/mL with KM-20L2; 4.64 µg/mL in the test with P388. For the same molecule, in the test with NCI-H460, the EC50 was more than 10 µg/mL.

For the molecule `COc1ccc(CN2C=Cc3cc(OC)c(OC)c4nccc2c34)cc1.Cl`, the Activity in the test on Micrococcus luteus [10], with Neisseria gonorrhoeae [8] and with Streptococcus pneumoniae [11] was 64 µg/mL each time. The inhibition in test [2] was 9.2%; in test [1] it was less than 6%. For the same molecule, the outcome (in test [3]; in the test on Cryptococcus neoformans; in the test on Escherichia coli; in the test on Candida albicans; in the test with Staphylococcus aureus; with Enterococcus faecalis) was inactive. Moreover, the result in the test with Enterobacter cloacae was inactive. The EC50 in the test with SF-268 stood at 8.2 µg/mL; in the test on BXPC-3, 4.2 µg/mL; in the test with DU-145, 3.1 µg/mL; in the test with MCF7, 8 µg/mL; with KM-20L2, 3.9 µg/mL; in the test on P388, 2.19 µg/mL. Also, in the test on NCI-H460, the EC50 was found to be 5.1 µg/mL.

Turning to `COc1cc2c3c(cc[n+](Cc4ccccc4)c3c1OC)N(Cc1ccccc1)C=C2.[Cl-]`, the ID50 in test [12] turned out to be 20.8 µM. The inhibition in [2] worked out at 11.8%; in test [1] it was 71.1%. The result (in [3]; in the test with Cryptococcus neoformans; in the test with Candida albicans; in the test on Staphylococcus aureus; in the test on Enterobacter cloacae) was inactive. Besides, the Activity in the test on Micrococcus luteus [13] worked out at 2 µg/mL; in the test with Neisseria gonorrhoeae [4], 0.25 µg/mL; in the test on Escherichia coli, 8 µg/mL; with Streptococcus pneumoniae [6], 32 µg/mL; with Enterococcus faecalis, 32 µg/mL. The EC50 with SF-268 came out at 0.064 µg/mL; in the test on BXPC-3, 0.061 µg/mL; in the test with DU-145, 0.036 µg/mL; in the test with MCF7 it was 0.27 µg/mL; in the test with KM-20L2, 0.055 µg/mL; with P388, 0.234 µg/mL. In the test on NCI-H460, the EC50 was 0.26 µg/mL. The molecule further displayed an inhibition at 6.25 µg/mL in test [14] of 98%.

Regarding `COc1cc2c3c(ccnc3c1OC)N(Cc1ccccc1)C=C2.Cl`, the inhibition in test [2] was 6.4%; in test [1], less than 6%. Also, the result (in test [3]; in the test on Cryptococcus neoformans; with Escherichia coli; in the test with Micrococcus luteus [9]; with Candida albicans; in the test with Staphylococcus aureus) was inactive. Also, the outcome with Enterococcus faecalis and in the test on Enterobacter cloacae was inactive. In addition, the Activity in the test on Neisseria gonorrhoeae [8] and in the test on Streptococcus pneumoniae [11] was 64 µg/mL throughout. Moreover, the EC50 is more than 10 µg/mL in the test with SF-268; 4.3 µg/mL with BXPC-3; 4.4 µg/mL in the test on DU-145; more than 10 µg/mL in the test on MCF7; 2.2 µg/mL in the test with KM-20L2; 1.64 µg/mL in the test on P388. In addition, in the test on NCI-H460, the EC50 came to 4.9 µg/mL.
